The values that follow come from ChEMBL document CHEMBL1151815, “Amides and benzenoids from Zanthoxylum ailanthoides with inhibitory activity on superoxide generation and elastase release by neutrophils” (J Nat Prod, 2009).

The structures appear in SMILES notation. Values after ≈ are worked out from the molar mass of the structure shown.

One assay in a line: Antiinflammatory activity against human neutrophils assessed as inhibition of fMLP/CB-induced elastase release. Particulars: Neutrophil. The assay is classed as functional, cell-based. The essentials:
(§1)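 Human neutrophils from healthy adult volunteers' venous blood, isolated by dextran sedimentation, Ficoll Hypaque gradient and hypotonic erythrocyte lysis, held in Ca2+-free HBSS pH 7.4 at 4 °C. Cells (6 × 10^5/mL) with MeO-Suc-Ala-Ala-Pro-Val-p-nitroanilide (100 µM) equilibrated 2 min at 37 °C, compound 5 min, then fMLP (100 nM)/cytochalasin B (0.5 µg/mL). A405 monitored continuously; n = 4, mean ± SEM.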
The term IC50 denotes the concentration at which inhibition is half-maximal. On to `COc1ccc(CCN(C)C(=O)c2ccccc2)cc1`, for which the 50% inhibitory concentration (IC50) was determined as 7.48 µg/mL (≈ 27.8 µM).

With `CC(=O)/C=C/C=C/C(=O)NCC(C)C`, the IC50 worked out at 6.2 µg/mL (≈ 31.8 µM).

On to `COc1ccc(CCN(C)C(=O)/C=C/c2ccc(O)cc2)cc1` [AILANTHAMIDE], for which the concentration for half-maximal inhibition (IC50) was determined as 4.23 µg/mL (≈ 13.6 µM).

On to `COc1c(O)ccc2c1cnc1c3cc4c(cc3ccc21)OCO4` [DECARINE], for which the IC50 came out at 1.94 µg/mL (≈ 6.08 µM).

With `COc1cc(C(=O)C(CO)c2ccc(O)c(OC)c2)ccc1O` (configuration not stated) [EVOFOLIN B], the concentration for half-maximal inhibition (IC50) worked out at 6.15 µg/mL (≈ 19.3 µM).

Take `O=S(=O)(F)Cc1ccccc1` [PHENYLMETHYLSULFONYLFLUORIDE]: the IC50 turned out to be 35.2 µg/mL (≈ 202 µM).

Turning to `c1cc2c(cc1[C@H]1OC[C@H]3[C@@H]1CO[C@@H]3c1ccc3c(c1)OCO3)OCO2` [SESAMIN], the IC50 was 1.38 µg/mL (≈ 3.89 µM).

With `CC1(C)C=Cc2cc3ccc(=O)oc3cc2O1` [XANTHYLETIN], the IC50 is 5.53 µg/mL (≈ 24.2 µM).

A short description of another assay: Antiinflammatory activity against human neutrophils assessed as inhibition of fMLP/CB-induced elastase release at 10 ug/ml. Type of assay: functional. The settings on record: Neutrophil. Put shortly: as §1
Broadly, the inhibition is the share of the control response that was lost under treatment. Consider `COc1c2ccoc2nc2c(OC)cccc12` [GAMMA-FAGARINE], for which the inhibition at 10 µg/mL turned out to be 19.1%.

On to `O=C1OC[C@H](Cc2ccc3c(c2)OCO3)[C@H]1Cc1ccc2c(c1)OCO2` [HINOKININ], for which the inhibition at 10 µg/mL was determined as 24.7%.

For the compound `COc1cc2ccc(=O)oc2cc1OC` [SCOPARONE], the inhibition at 10 µg/mL came out at 43.1%.

A further assay can be described thus: Antiinflammatory activity against human neutrophils assessed as inhibition of fMLP/CB-induced superoxide anion generation. Particulars: Neutrophil. The assay is classed as functional, cell-based. Put shortly: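 Neutrophils (6 × 10^5/mL, dextran/Ficoll-isolated from healthy adults) with 0.5 mg/mL ferricytochrome c and 1 mM Ca2+, 2 min at 37 °C, compound or DMSO 5 min, cytochalasin B (1 µg/mL) 3 min, then fMLP 100 nM 10 min. SOD-inhibitable (100 U/mL) cytochrome c reduction at 550 nm, extinction coefficient 21.1/mM/10 mm; n = 4, mean ± SEM.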
Turning to `COc1ccc(CCN(C)C(=O)c2ccccc2)cc1`, the IC50 stood at 8.49 µg/mL (≈ 31.5 µM).

For the compound `CC(=O)/C=C/C=C/C(=O)NCC(C)C`, the IC50 was 4.2 µg/mL (≈ 21.5 µM).

For the compound `COc1ccc(CCN(C)C(=O)/C=C/c2ccc(O)cc2)cc1` [AILANTHAMIDE], the IC50 came to 3.71 µg/mL (≈ 11.9 µM).

As to `COc1c(O)ccc2c1cnc1c3cc4c(cc3ccc21)OCO4` [DECARINE], the IC50 was determined as 1.29 µg/mL (≈ 4.04 µM).

`c1ccc2c(c1)[I+]c1ccccc1-2` [DIPHENYLENEIODONIUM]: the concentration for half-maximal inhibition (IC50) was 0.54 µg/mL.

Regarding `COc1cc(C(=O)C(CO)c2ccc(O)c(OC)c2)ccc1O` (configuration not stated) [EVOFOLIN B], the IC50 came to 5.34 µg/mL (≈ 16.8 µM).

`COc1c2ccoc2nc2c(OC)cccc12` [GAMMA-FAGARINE]: the IC50 came to 7.17 µg/mL (≈ 31.3 µM).

Turning to `O=C1OC[C@H](Cc2ccc3c(c2)OCO3)[C@H]1Cc1ccc2c(c1)OCO2` [HINOKININ], the IC50 was 0.6 µg/mL (≈ 1.69 µM).

For `COc1cc2ccc(=O)oc2cc1OC` [SCOPARONE], the IC50 was 8.25 µg/mL (≈ 40 µM).

On to `c1cc2c(cc1[C@H]1OC[C@H]3[C@@H]1CO[C@@H]3c1ccc3c(c1)OCO3)OCO2` [SESAMIN], for which the IC50 amounted to 4.3 µg/mL (≈ 12.1 µM).

For `CC1(C)C=Cc2cc3ccc(=O)oc3cc2O1` [XANTHYLETIN], the IC50 was 4.1 µg/mL (≈ 18 µM).
